# Source: PubChem BioAssay
# Not all results are given here.
# Apaf1 activ: activators of human Apaf-1 apoptosome. Apaf-1 apoptosome caspase-3 activation, DEVD-Rh110 fluorescence; stronger effect = lower value. activity change, negative = activation, % at 20 µM. 0.31% of 330,000 active. AID 489031;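 active = activity change at or below -40% at 20 µM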
# Target sequence (O14727 whole entry, looked up): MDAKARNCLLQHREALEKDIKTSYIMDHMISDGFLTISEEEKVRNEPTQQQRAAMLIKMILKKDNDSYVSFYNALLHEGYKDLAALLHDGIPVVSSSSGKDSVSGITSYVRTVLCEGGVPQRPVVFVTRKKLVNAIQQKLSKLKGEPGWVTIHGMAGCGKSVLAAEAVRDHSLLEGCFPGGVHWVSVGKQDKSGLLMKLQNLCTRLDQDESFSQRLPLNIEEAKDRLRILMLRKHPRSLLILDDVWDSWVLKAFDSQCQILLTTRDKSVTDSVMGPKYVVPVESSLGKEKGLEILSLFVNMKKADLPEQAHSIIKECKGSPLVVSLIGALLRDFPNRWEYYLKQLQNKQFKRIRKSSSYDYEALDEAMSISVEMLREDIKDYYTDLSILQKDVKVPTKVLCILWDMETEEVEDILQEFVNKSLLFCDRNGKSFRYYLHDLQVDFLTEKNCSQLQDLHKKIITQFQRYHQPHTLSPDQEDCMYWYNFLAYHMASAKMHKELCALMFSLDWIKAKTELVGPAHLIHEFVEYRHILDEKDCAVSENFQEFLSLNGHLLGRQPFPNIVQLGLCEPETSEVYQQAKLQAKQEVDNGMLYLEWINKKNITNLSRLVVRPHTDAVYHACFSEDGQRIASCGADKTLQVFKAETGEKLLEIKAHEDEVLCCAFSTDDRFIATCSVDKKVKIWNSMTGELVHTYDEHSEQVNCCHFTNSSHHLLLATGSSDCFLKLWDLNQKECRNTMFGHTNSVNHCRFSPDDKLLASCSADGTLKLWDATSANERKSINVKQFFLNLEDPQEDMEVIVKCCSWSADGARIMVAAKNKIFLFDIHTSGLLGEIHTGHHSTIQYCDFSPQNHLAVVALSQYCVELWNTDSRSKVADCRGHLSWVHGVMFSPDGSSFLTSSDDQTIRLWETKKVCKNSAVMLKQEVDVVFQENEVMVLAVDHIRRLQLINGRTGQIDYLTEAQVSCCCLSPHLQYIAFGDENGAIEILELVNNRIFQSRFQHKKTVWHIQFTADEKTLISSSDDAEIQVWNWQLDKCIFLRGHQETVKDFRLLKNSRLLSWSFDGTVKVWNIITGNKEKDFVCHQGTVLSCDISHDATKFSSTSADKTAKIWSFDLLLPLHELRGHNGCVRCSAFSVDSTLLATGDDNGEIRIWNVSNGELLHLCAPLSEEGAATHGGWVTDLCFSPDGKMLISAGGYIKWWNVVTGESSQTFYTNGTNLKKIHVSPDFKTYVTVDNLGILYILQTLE
#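 Assay system – biochemical Apaf-1 apoptosome reconstitution · Medium – 20 mM HEPES buffer, pH 7.5, containing CHAPS and BSA · Incubation – 30 min preincubation, 50 min reaction, room temperature · Measured by – Caspase-3-released Rh110 fluorescence, 540 nm emission, 480 nm excitation · Read-out – Caspase-3 cleavage activity downstream of Apaf-1 activation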
# Rh110 act interf: counter-screen for Apaf-1 activators: fluorescence interference | shares compounds with Apaf1 activ | Rh110 fluorescence interference, quenched caspase reaction, Ex480/Em540 | fluorescence interference (activity change), % at 20 µM, hits read low | 980 tested, under 10 active | AID 504616;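 active = mean activity change at or below -40% when tested at 20 µM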
# Apaf-1 act conf2: confirmation of human Apaf-1 activators; reconstituted apoptosome caspase-3 activity, DEVD-Rh110 fluorescence; stronger effect = lower value; 5% of 980 active; activity change, negative = activation, % at 20 µM; shares compounds with Apaf1 activ; AID 504617;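 active = mean activity change at or below -40%, meaning activation of 40% or more, at 20 µM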
# An asterisk follows results filed as active; · = no result given.
SMILES,Apaf1 activ,Rh110 act interf,Apaf-1 act conf2
CCN(CC)C(=O)CSC(=Nc1ccccc1F)NC#N,-52.2*,17.8,11.5
CCOc1ccc(NC(=O)CC2C(=O)N(c3ccccc3)C(=S)N2Cc2ccccn2)cc1 (stereo not drawn),-44.0*,8.4,9.6
Cc1cc2cc(CNC(=O)NC3CCCCC3)ccc2n1C,50.8,·,·
Nc1ncc(Br)cc1N=Cc1ccccc1,61.8,·,·
CC1CCCC(NC(=O)COC(=O)c2ccc([N+](=O)[O-])s2)C1C (stereo not drawn),41.5,·,·
Cc1cccc(N(C(=O)Cn2nnc3ccccc32)C(C(=O)NCc2ccco2)c2ccncc2)c1 (stereo not drawn),-46.8*,2.0,9.0
CN(C)CCC(c1ccccc1)c1ccccn1 (stereo not drawn),-2.9,·,·
CC(C)(C)OC(=O)[C@H](Cc1ccccc1)NC(=O)c1nc[nH]c1C(=O)N[C@@H](CCCCN)C(=O)OC(C)(C)C,50.9,·,·
COCc1c(C(=O)OCC(=O)NCCN2C(=O)CSC2=O)oc2ccccc12,-67.3*,-4.0,5.4
O=C1CCN2C=Nc3cccc4ccc1c2c34,43.5,·,·
CCOC(=O)C1CCN(C(=O)c2ccc3c(c2)NC(=O)/C(=C\c2cccc(C)c2)S3)CC1,40.0,·,·
COc1ccc(CN(C)C(C)C(=O)Nc2ccc(S(=O)(=O)N3CCCC3)cc2)c(OC)c1OC (stereo not drawn),-83.3*,·,·
C/C(=N\NC(=O)Cn1ccc(C(F)(F)F)n1)c1ccc2c(c1)OCO2,-134.3*,1.3,-0.1
CCCCCNC(=O)c1cn(CC)c2cc(N3CCN(C)CC3)c(F)cc2c1=O,-72.1*,5.3,13.9
Cc1ccc(-n2c(N)c(C(=O)Nc3c(C)n(C)n(-c4ccccc4)c3=O)c3nc4ccccc4nc32)cc1C,42.4,·,·
CCOc1cc(/C=C(\C#N)C(=O)Nc2cccc(C(=O)O)c2)ccc1OCc1ccc(Br)cc1,-118.8*,·,·
COC(=O)C1=C(N)OC2=C(C(=O)CC(C)(C)C2)C1c1cccnc1 (stereo not drawn),-307.9*,6.2,12.1
Nc1scc2c(C(=O)N/N=C/c3ccc(Cl)cc3)nn(-c3ccccc3)c(=O)c12,42.4,·,·
CC(OC(=O)c1ccc(-n2cnnn2)cc1)C(=O)Nc1ccccc1F (stereo not drawn),-229.0*,10.7,12.9
Nc1cccc2nsnc12,67.7,·,·
Cc1noc(/C=C/c2cccs2)c1S(=O)(=O)N1CCC(C(=O)NCCCN2CCC(C)CC2)CC1,40.0,·,·
COc1cc(OC)c(OC)cc1/C=N/N(C)c1ccccc1,-78.5*,55.2,18.2
COc1ccc(CCN(C)C(=O)c2cccc(S(=O)(=O)NCc3ccccc3)c2)cc1OC,56.7,·,·
Cc1ccc(C)c2[nH]c(=O)c(C(c3nnnn3Cc3ccccc3)N3CCc4ccccc4C3)cc12 (stereo not drawn),67.3,·,·
O=C1C(Nc2ccccc2)=C(N2CCCCC2)C(=O)c2ccccc21,93.1,·,·
SMILES,Apaf1 activ,Rh110 act interf,Apaf-1 act conf2
CSc1ccc(CN(C)C(=O)CSCC(=O)Nc2cc(C)on2)cc1,48.0,·,·
CCc1ccc2nc(NC(=O)CSCc3c(C)noc3C)sc2c1,45.6,·,·
CCOc1ccc(CCNC(=O)c2ccc3c(=O)[nH]c4c(C(=O)NC(C)C)sc(=S)n4c3c2)cc1,-515.0*,-8.3,16.0
CC(C)[N+]1(C)[C@@H]2CC[C@H]1CC(OC(=O)C(CO)c1ccccc1)C2 (stereo partly drawn),-5.4,·,·
CN1CCc2cc3c(c4c2[C@H]1[C@H](O)c1ccccc1-4)OCO3,48.2,·,·
CC(=O)Nc1ccc(S(=O)(=O)/N=C2\C(=O)c3ccccc3C([O-])=C2n2cc[n+](-c3ccccn3)c2)cc1,84.2,·,·
NC1=C(Br)C(=O)c2ccccc2C1=O,70.9,·,·
FC(F)(F)c1cc(CCN2CCNC[C@H]2Cc2cccc3ccccc23)cc(C(F)(F)F)c1,72.4,·,·
CCOc1ccc(OCCSc2ccc(S(=O)(=O)N3CCN(C)CC3)cn2)cc1,55.0,·,·
CC(C)(C)NC(=O)c1cc(-c2ccc3c(c2)OCO3)nc2ccccc12,-71.3*,4.0,1.1
CCn1c(SCC(=O)OC(C)C)nnc1-c1ccccc1,-76.1*,-1.2,6.7
Cc1ccc2[nH]c(=O)c(C(c3nnnn3CC3CCCO3)N3CCc4ccccc4C3)cc2c1 (stereo not drawn),66.0,·,·
CC(C)Oc1cccc(C(=O)Nc2ncn[nH]2)c1,-47.8*,2.5,8.9
CCOC(=O)c1ccc(Nc2nc(N)c3cc(OC)c(OC)cc3n2)cc1,54.2,·,·
COCCNC(=O)c1c[nH]c2ccc(S(=O)(=O)N(C)c3ccc(C)c(C)c3)cc2c1=O,-68.0*,18.8,19.0
CCN(CC)c1ccc(N=C2C(=O)Nc3ccccc32)cc1,47.0,·,·
C=CCN1C(=O)C2(OCCCO2)c2ccccc21,-42.1*,7.8,14.9
